ADAM17 inh – ADAM17 inhibitors, primary screen, biochemical, QFRET | Disintegrin and metalloproteinase domain-containing protein 17 (Homo sapiens), P78536 | recombinant ADAM17, EDANS/DABCYL FRET peptide cleavage | inhibition, % at 6.95 µM | 370,000 compounds, 0.83% hits | AID 720648, 2013;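 active = inhibition above the mean of compounds lying between control limits plus 3 SD, set per campaign, cut at about 8.5% in these data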;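 also: 0% = DMSO-only wells as the low control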
CaV13 FRET inh – Disruptors of the CACNA1D IQ motif to Ca2+-dependent inactivation inhibitor domain association, primary screening, Förster resonance energy transfer in intact living …; AID 743397; inhibition, % at 12.3 µM; 340,000 compounds, 0.098% hits; HEK cells, CFP/YFP FRET ICDI-IQ, plate reader, 10 min; percent FRET-ratio fall versus neutral wells;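 active = mean replicate inhibition of at least 30% and at least 1% of replicates passing that level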;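 also: 0% = median of the neutral control wells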
CendR NRP1 mod – modulators of CendR peptide binding to NRP-1, primary screen, biochemical, fluorescence polarization, uHTS; inhibition, % at 25 µM; FAM-RPARPAR peptide binding to NRP-1; AID 602438, 2012; 360,000 compounds, 0.85% hits;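 active = inhibition or corrected inhibition above about 18%, plus a signal ratio from 0.5 to 1.5, limit read from the data, passing the limit was not always enough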
FAS-TE inh – FAS thioesterase domain inhibitors, primary screen, biochemical, fluorescence intensity, uHTS; Fatty acid synthase (Homo sapiens), P49327; recombinant FAS-TE, OMFH fluorogenic substrate, fluorescence endpoint; inhibition, % at 15 µM; 360,000 compounds, 0.67% hits;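 active = compounds whose normalised, plate-corrected inhibition of enzyme fluorescence in the single-dose primary screen is 50% or more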;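 also: 0% = DMSO with enzyme and 100% = substrate without enzyme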
Target sequence (P49327 whole entry, looked up, the tested form may be a part): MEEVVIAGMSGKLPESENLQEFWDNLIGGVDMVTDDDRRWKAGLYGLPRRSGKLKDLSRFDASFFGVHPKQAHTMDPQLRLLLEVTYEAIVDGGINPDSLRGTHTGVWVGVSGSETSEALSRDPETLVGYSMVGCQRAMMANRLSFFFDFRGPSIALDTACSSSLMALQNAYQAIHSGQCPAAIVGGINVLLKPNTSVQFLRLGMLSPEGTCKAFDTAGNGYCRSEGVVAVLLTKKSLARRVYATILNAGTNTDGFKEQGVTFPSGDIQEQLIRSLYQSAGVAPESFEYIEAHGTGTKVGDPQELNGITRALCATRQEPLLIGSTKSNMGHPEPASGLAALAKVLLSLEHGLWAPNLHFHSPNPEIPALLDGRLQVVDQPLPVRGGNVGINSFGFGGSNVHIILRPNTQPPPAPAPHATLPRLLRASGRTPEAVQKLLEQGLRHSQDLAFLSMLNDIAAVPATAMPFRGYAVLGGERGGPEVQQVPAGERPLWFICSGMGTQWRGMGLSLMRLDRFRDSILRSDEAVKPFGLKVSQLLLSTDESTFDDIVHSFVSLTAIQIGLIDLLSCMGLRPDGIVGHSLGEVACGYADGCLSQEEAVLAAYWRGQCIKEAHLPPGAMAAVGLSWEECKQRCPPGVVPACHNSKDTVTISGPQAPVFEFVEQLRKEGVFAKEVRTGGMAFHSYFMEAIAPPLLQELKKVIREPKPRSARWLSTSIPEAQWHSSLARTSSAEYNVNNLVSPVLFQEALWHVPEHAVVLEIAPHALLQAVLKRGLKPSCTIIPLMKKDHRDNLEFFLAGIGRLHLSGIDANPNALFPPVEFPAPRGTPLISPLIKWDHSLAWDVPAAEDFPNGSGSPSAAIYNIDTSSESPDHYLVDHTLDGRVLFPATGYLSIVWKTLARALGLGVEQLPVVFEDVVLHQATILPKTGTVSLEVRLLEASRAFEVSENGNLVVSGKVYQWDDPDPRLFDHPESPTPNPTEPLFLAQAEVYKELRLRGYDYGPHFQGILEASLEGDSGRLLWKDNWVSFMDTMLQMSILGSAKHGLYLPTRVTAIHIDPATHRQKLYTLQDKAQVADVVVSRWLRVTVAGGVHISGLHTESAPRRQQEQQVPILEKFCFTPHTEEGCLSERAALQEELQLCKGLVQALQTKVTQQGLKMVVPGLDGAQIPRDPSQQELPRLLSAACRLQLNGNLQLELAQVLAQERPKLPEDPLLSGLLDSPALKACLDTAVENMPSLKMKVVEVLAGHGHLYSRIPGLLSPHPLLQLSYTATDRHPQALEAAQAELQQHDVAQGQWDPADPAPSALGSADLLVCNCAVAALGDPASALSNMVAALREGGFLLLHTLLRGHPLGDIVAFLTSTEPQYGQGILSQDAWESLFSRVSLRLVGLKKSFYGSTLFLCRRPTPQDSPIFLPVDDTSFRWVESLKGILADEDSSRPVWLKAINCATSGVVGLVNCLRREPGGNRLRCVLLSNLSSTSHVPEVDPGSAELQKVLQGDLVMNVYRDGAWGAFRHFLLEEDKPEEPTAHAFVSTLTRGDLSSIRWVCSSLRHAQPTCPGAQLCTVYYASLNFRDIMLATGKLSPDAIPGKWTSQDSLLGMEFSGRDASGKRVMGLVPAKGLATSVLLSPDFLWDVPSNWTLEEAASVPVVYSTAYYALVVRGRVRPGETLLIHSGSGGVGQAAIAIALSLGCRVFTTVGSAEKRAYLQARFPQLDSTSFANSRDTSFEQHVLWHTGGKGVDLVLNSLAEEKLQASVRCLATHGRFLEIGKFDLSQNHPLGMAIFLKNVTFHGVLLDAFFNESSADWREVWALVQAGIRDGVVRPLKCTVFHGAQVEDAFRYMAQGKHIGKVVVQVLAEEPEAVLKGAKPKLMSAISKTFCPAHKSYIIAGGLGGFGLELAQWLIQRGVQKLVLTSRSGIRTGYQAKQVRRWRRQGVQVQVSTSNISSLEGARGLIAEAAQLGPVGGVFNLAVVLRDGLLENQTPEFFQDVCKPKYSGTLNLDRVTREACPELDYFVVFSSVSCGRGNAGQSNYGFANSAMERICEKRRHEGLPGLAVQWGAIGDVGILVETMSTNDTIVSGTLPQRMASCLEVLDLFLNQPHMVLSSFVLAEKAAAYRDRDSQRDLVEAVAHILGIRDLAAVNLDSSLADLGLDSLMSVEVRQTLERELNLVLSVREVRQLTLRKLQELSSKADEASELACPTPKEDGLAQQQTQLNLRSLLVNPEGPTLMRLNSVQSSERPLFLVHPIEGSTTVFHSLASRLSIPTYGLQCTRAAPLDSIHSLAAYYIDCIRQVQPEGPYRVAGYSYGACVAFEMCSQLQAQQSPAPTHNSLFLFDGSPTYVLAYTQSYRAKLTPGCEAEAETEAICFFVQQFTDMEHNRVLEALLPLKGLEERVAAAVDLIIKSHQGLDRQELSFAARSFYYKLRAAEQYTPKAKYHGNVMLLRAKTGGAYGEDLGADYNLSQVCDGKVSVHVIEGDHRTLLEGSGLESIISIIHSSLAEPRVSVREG
ADAM10 inh – human ADAM10 inhibitors, primary screen, biochemical, QFRET, HTS; 370,000 compounds, 0.62% hits; recombinant ADAM10, EDANS/DABCYL FRET peptide cleavage, 3 h; inhibition, % at 7 µM;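 active = inhibition above a per-campaign cutoff equal to the mean of compounds falling between control-based bounds plus 3 SD, cut at about 20% in these data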;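 also: 0% = DMSO wells while the 100% control is not disclosed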
Arrestin-AP2 inh – inhibitors of beta-arrestin/AP2 binding, primary screen, biochemical, GPCR trafficking, flow cytometry; AID 504490, 2011; 340,000 compounds, 0.31% hits; inhibition, % at 10 µM; FITC-arrestin peptide / GST-AP2 beads; AP2 beta2 appendage carries R879A mutation; beta-arrestin 1 C-terminal peptide binding to AP2 beta2-adaptin appendage (human);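 active = inhibition above a set limit, near 3 SD of compounds lacking own fluorescence, cut at about 54% in these data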;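 also: plate controls were DMSO wells for no effect and 5 µM unlabelled arrestin peptide for full effect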
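System: GST-AP2 R879A bound to glutathione beads, E. coli-expressed. Also added: 50 nM FITC-arrestin peptide. Schedule: compound with beads 12 min RT, then probe 1 h RT. Signal: bead flow cytometry, FITC channel. Read-out basis: percent response.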
Active calls of the source: *; i = inactive; · = not tested or not shown; + = active, no number. The list is not random: actives were taken first. Their share in the collection is about 2.9%.

SMILES	ADAM17 inh	CaV13 FRET inh	CendR NRP1 mod	FAS-TE inh	ADAM10 inh	Arrestin-AP2 inh
O=C(O)c1cc2ncc(CCO)cn2n1	-6	6	24*	-5	-14	-17
Cc1cc(O)ccc1-c1cc(C(=O)NCc2ccc(F)cc2)[nH]n1	-2	-4	0	1	-3	·
CCOC(=O)/C(=N\O)C1=NC(C)(C)Cc2ccccc21	-2	-17	1	-15	3	-4
CCOC(=O)c1ccc(N2C(=O)c3n[nH]c(C)c3C2c2cccnc2)cc1 (stereo not given)	-2	·	3	3	2	1
O=C(c1ccc(-c2ccccc2Cl)s1)N1CCOCC1	-2	-5	35*	-15	11	11
CCOc1ccccc1N(CC(=O)N1CCOCC1)S(=O)(=O)c1ccc(SC)cc1	2	-3	28*	-4	5	8
C[C@@H]1CN([C@@H](C)CO)C(=O)CCCn2cc(nn2)CO[C@H]1CN(C)C(=O)C1CCCCC1	-2	-4	·	·	-8	·
CC(=O)Nc1ccc(C(=O)N2CCCCC2c2cc(C(=O)Nc3ccccc3)no2)cc1 (stereo not given)	0	-10	-14	-5	-2	·
CCN(Cc1ccncc1)C(=O)c1cc(COc2ccc(F)cc2F)on1	0	-6	43*	-3	7	21
COc1ccc(N(C(=O)c2cccnc2)S(=O)(=O)c2ccccc2)cc1	0	-6	24*	-3	6	6
CCc1cccc(CC)c1NC(=O)C1SC(=Nc2ccccc2C)C(c2nc3ccccc3s2)=C1N (stereo not given)	8	-3	-6	14	22*	-6
Cc1ccc(S(=O)(=O)N2CCN(C(=O)Cc3ccccc3)CC2)cc1C	-3	-6	23*	-1	-11	-17
Cc1cccc(-c2nsc(SCC(=O)c3ccc(Cl)cc3)n2)c1	-3	-3	45*	15	1	8
O=C(Nc1ccc(C(F)(F)F)cc1)OC1CCC12CCCCC2 (stereo not given)	0	·	·	·	-1	·
O=C1C(=O)c2cccnc2-c2ncccc21	-2	-4	27*	1	2	·
O=C1NC(Cc2ccccc2)c2nc3ccc(F)cc3c(=O)n2-c2ccccc21 (stereo not given)	-1	-12	·	·	9	·
O=C(CN1C(=O)c2ccccc2C1=O)NC1CCC(O)CC1 (stereo not given)	-2	-15	25*	-6	-11	-7
Oc1ccc(Cl)cc1-c1cc(-c2ccccc2)n[nH]1	7	-6	-11	17	23*	19
CCOC(=O)c1cc2c(=O)n3ccccc3nc2n(C(C)C)c1=NC(=O)c1ccco1	i	+	-6	4	i	13
Cc1ccc2nc(-c3ccccc3)c(Cc3ccccc3C(F)(F)F)n2c1	-5	-6	-30	10	-16	·
O=C1CC/C=C\C[C@@H](CC(=O)N(CCO)Cc2ccccc2)C(=O)NCCO1	-3	-5	26*	-12	-1	·
COc1cc(OC)c(NC(=O)CC(=O)Nc2cc(Cl)c(OC)cc2OC)cc1Cl	-2	-18	-5	22	0	7
O=C(NC(=S)N1CCCC1)c1ccc(Cl)cc1	5	-5	30*	-7	-2	-7
Nc1nc(F)nc2c1ncn2[C@@H]1O[C@H](COP(=O)(O)O)[C@@H](O)[C@@H]1O	-1	·	·	·	-7	·
Cn1nc(-c2ccc(N3CCOCC3)c(NS(=O)(=O)c3ccc(Cl)cc3)c2)c2ccccc2c1=O	-1	·	26*	16	10	-7
SMILES	ADAM17 inh	CaV13 FRET inh	CendR NRP1 mod	FAS-TE inh	ADAM10 inh	Arrestin-AP2 inh
O=Cc1ccc2noc(-c3ccc(F)cc3)c2c1	-21	-5	24*	-7	-82	4
Cc1cc(NC(=O)CN(C)CC(=O)Nc2ccc(Cl)cc2)no1	1	-5	19*	5	6	7
C[C@H]1C2CC(OC(=O)NCc3ccc(Cl)cc3)C(C2)[C@H]2CCCCN21 (stereo not given in full)	-5	·	·	·	-10	·
N#Cc1nc(COc2ccc(Br)cc2)oc1N1CCCCCC1	2	-3	0	31	1	-4
CC(=O)N1c2ccc(S(=O)(=O)N3CCC(C(=O)Nc4cccc(C)c4)CC3)cc2CC1C (stereo not given)	-5	-3	31*	2	-4	9
CC1(c2ccc3noc(-c4ccc(F)cc4)c3c2)OCCO1	-20	-5	27*	-6	-36	0
c1ccc(-c2nc(C3CCCCC3)c3sccc3n2)cc1	0	-5	28*	24	1	1
COc1ccc(C(=O)/C=C2/C(=O)Nc3ccccc32)cc1OC	-3	-19	39*	-1	-6	5
COC(=O)[C@H](CC(C)C)NS(=O)(=O)c1ccccc1	-2	-11	23*	-10	8	10
Cc1ccc(CC(=O)N2CCN(S(=O)(=O)c3ccccc3)CC2)cc1C	-4	-6	-3	-5	0	-3
CCOC(=O)[C@]12CCCC3=C1N(CCC3)C(=O)[C@@H](CC(=O)NCCCOC)C2	-1	·	·	·	3	·
Cc1ccc2[nH]c3ccccc3c(=O)c2c1	i	34*	4	-2	i	1
CCOC1=C2[C@@H](CN(S(=O)(=O)c3ccc(C)cc3)[C@H]2c2ccccc2F)[C@H]2C(=O)NC(=O)[C@H]2C1	-1	-5	7	-4	-6	·
Cc1ccc(S(=O)(=O)NC(CC(C)C)C(=O)N2CCCC2)cc1 (stereo not given)	-8	-11	5	-7	-2	5
Cc1ccc(NC(=S)N2CCN(Cc3ccccc3)CC2)cc1	-1	0	26*	-5	2	10
COc1ccc2ccccc2c1C=Nn1c(-c2cc(-c3ccccc3)n[nH]2)n[nH]c1=S	-1	·	·	·	-5	·

High-throughput results from PubChem.
